The source made the active and inactive calls. The rule behind the calls is not given here.
What was measured:
[1] = molecular target: T1, DNA (cytosine-5)-methyltransferase 3A (Homo sapiens, UniProt Q9Y6K1); assay: Inhibition of human DNMT3A catalytic domain using AdoMet assessed as reduction of methylation in 5'-biotin/3' 6-carboxyfluorescein labeled DNA duplex at CpG site at 32 uM after 1 hr by fluorescence assay relative to control
[2] = molecular target: T1, DNA (cytosine-5)-methyltransferase 3A; assay: Inhibition of human DNMT3A catalytic domain using AdoMet assessed as reduction of methylation in 5'-biotin/3' 6-carboxyfluorescein labeled DNA duplex at CpG site at 10 uM after 1 hr by fluorescence assay relative to control
[3] = molecular target: T2, DNA (cytosine-5)-methyltransferase 1 (Homo sapiens, UniProt P26358); assay: Inhibition of full length His-tagged human DNMT1 using SAM/[methyl-3H]SAM assessed as reduction of methylation in biotinylated hemimethylated DNA duplex at 32 uM after 1 hr by scintillation counting method relative to control
[4] = molecular target: T2, DNA (cytosine-5)-methyltransferase 1; assay: Inhibition of full length His-tagged human DNMT1 using SAM/[methyl-3H]SAM assessed as reduction of methylation in biotinylated hemimethylated DNA duplex at 100 uM after 1 hr by scintillation counting method relative to control
Homo sapiens [5] = organism: Homo sapiens; assay: Inhibition of DNMT in human KG1 cells assessed as luciferase gene driven CMV promoter demethylation by measuring luciferase reactivation at 5 uM after 24 hrs by luciferase reporter gene assay; format: cell-based
Procedure, shortened: (§1)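 Leukemia KG-1 cells carrying a stable luciferase gene under a partially methylated CMV promoter, treated in 96-well plates for 24 h. Luciferase signal read by luminescence (Britelite); reactivation fold expressed as ratio to non-treated cells. Mean of three experiments with standard error.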

Homo sapiens [6] = organism: Homo sapiens; assay: Inhibition of DNMT in human KG1 cells assessed as luciferase gene driven CMV promoter demethylation by measuring luciferase reactivation at 1 uM after 24 hrs by luciferase reporter gene assay; format: cell-based; procedure, shortened: as §1
[7] = molecular target: T2, DNA (cytosine-5)-methyltransferase 1; assay: Inhibition of full length His-tagged human DNMT1 using SAM/[methyl-3H]SAM assessed as reduction of methylation in biotinylated hemimethylated DNA duplex after 1 hr by scintillation counting method
Procedure, shortened: (§2)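 Human full-length DNMT1 and catalytic DNMT3A tested for methylation of a DNA duplex; the paper gives assay details elsewhere. EC50 from a sigmoid dose-response fit with variable Hill slope; reported as median with SE from at least two independent experiments for DNMT1 and three for DNMT3A; DNMT3A curves run in technical duplicates.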

[8] = molecular target: T1, DNA (cytosine-5)-methyltransferase 3A; assay: Inhibition of human DNMT3A catalytic domain using AdoMet assessed as reduction of methylation in 5'-biotin/3' 6-carboxyfluorescein labeled DNA duplex at CpG site after 1 hr by fluorescence assay; procedure, shortened: as §2

T2 sequence (P26358 whole entry): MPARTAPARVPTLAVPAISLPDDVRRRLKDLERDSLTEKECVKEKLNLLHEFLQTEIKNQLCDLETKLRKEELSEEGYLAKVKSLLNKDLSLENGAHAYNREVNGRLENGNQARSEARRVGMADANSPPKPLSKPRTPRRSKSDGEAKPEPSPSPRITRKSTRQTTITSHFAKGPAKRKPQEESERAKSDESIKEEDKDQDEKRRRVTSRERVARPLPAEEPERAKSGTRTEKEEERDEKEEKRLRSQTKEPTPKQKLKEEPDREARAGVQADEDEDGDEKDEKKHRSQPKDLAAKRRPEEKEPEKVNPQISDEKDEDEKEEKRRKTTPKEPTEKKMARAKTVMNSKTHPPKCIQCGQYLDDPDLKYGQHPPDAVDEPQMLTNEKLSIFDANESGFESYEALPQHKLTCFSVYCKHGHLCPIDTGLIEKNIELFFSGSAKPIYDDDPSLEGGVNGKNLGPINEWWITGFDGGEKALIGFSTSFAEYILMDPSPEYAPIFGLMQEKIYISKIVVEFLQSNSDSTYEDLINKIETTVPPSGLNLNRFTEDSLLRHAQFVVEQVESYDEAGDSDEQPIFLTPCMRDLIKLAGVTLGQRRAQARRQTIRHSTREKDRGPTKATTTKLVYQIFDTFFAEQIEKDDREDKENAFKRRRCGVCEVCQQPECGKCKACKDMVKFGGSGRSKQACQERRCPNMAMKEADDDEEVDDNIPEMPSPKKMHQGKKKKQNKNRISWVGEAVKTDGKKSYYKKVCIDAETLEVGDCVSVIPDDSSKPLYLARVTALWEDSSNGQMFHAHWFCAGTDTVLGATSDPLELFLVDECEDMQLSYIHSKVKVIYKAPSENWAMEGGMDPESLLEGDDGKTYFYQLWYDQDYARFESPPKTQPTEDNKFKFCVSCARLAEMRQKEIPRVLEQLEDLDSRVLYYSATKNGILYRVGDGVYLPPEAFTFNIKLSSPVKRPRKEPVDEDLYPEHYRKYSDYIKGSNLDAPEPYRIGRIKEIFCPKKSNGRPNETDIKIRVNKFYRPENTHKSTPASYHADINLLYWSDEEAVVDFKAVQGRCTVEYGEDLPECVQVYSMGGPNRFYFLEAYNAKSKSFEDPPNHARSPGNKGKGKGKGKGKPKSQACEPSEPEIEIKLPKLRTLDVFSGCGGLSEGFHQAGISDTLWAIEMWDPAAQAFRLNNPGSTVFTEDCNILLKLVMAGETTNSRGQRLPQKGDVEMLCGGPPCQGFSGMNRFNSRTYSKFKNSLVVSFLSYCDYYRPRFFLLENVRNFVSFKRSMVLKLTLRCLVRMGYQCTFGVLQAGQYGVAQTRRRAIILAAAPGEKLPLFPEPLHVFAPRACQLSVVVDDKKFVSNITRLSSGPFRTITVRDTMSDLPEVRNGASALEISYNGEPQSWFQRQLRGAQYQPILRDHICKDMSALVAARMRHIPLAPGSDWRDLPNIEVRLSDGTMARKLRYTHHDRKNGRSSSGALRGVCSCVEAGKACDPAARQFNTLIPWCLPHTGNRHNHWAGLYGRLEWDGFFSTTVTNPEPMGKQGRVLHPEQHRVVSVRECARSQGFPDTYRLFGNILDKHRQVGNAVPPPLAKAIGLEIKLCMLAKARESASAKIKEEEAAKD
T1 sequence (Q9Y6K1 whole entry, looked up, the tested form may be a part): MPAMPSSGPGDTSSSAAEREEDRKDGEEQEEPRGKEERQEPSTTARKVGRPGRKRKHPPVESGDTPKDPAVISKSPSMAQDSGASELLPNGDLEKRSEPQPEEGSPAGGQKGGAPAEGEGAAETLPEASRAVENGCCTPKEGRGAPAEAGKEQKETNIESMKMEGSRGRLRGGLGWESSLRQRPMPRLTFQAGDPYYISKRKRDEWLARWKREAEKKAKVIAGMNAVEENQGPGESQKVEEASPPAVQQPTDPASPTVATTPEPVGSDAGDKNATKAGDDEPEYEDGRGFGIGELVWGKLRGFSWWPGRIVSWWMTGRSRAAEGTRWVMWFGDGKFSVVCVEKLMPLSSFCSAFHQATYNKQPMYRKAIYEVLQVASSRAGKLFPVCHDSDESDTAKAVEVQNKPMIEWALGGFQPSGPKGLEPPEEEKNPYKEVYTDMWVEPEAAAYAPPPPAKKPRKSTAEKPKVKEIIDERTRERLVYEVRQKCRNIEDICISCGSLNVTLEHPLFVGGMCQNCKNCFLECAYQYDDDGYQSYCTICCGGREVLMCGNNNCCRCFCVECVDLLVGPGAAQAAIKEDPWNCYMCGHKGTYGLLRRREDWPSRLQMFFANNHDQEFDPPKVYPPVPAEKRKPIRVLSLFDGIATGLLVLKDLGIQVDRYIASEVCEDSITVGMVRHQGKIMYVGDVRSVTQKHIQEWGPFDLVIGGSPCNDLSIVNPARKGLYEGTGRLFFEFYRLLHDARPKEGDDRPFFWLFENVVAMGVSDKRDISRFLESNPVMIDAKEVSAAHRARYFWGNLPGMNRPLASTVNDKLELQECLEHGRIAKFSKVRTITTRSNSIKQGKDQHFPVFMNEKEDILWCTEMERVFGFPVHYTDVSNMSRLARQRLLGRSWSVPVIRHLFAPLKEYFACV

inhibition [1] [%]	inhibition [2] [%]	inhibition [3] [%]	inhibition [4] [%]	EC50 [7] [µM]	EC50 [8] [µM]	SMILES	inhibition (Homo sapiens [5])	inhibition (Homo sapiens [6])
0	0	0	0			c1ccc(CCCNc2ncnc3cc(OCC4CCN(CCNc5cccc6ccccc56)CC4)ccc23)cc1	inactive	inactive
95	76	61	93	73	6.8	c1ccc(NCCNc2ncnc3cc(OCC4CCN(CCNc5ccnc6ccccc56)CC4)ccc23)cc1		
99	80	38	98	32	4.9	c1ccc(CCNc2ncnc3cc(OCC4CCN(CCNc5ccnc6ccccc56)CC4)ccc23)cc1		
60	96	100	100	16	1.9	c1ccc2c(CCCNc3ncnc4cc(OCC5CCN(CCNc6ccnc7ccccc67)CC5)ccc34)cccc2c1		
100	88	75	97	26	1.2	Clc1ccc(CCNc2ncnc3cc(OCC4CCN(CCNc5ccnc6ccccc56)CC4)ccc23)cc1		

Continued, compound first:

SMILES	inhibition [1] [%]	inhibition [2] [%]	inhibition [3] [%]	inhibition [4] [%]	EC50 [7] [µM]	EC50 [8] [µM]	inhibition (Homo sapiens [5])	inhibition (Homo sapiens [6])
Clc1cccc(CCNc2ncnc3cc(OCC4CCN(CCNc5ccnc6ccccc56)CC4)ccc23)c1	98	84	0	97		1		
COc1cc2nccc(NCCN3CCC(COc4ccc5c(NCCCc6ccccc6)ncnc5c4)CC3)c2cc1OC	95	95	57	81	30	1.4		
Cc1cc(NCCN2CCC(COc3ccc4c(NCCCc5ccccc5)ncnc4c3)CC2)c2ccccc2n1	100	89	83	100	24	2.1		
COc1ccc(CCNc2ncnc3cc(OCC4CCN(CCNc5ccnc6ccccc56)CC4)ccc23)cc1	100	82	82	100	27	3.4		
